Results taken from ChEMBL document CHEMBL3576758, “Creation of Customized Bioactivity within a 14-Membered Macrolide Scaffold: Design, Synthesis, and Biological Evaluation Using a Family-18 Chitinase” (J Med Chem, 2015).
One block for each molecule: values may come before it.

Key:
[1] = target: T1, Chitinase B (Serratia marcescens, UniProt P11797); experiment: Inhibition of Serratia marcescens chitinase ChiB assessed as reduction in chitinolytic activity using 4MU-(GlcNAc)2 substrate by fluorescence based assay
T1 sequence (P11797 whole entry): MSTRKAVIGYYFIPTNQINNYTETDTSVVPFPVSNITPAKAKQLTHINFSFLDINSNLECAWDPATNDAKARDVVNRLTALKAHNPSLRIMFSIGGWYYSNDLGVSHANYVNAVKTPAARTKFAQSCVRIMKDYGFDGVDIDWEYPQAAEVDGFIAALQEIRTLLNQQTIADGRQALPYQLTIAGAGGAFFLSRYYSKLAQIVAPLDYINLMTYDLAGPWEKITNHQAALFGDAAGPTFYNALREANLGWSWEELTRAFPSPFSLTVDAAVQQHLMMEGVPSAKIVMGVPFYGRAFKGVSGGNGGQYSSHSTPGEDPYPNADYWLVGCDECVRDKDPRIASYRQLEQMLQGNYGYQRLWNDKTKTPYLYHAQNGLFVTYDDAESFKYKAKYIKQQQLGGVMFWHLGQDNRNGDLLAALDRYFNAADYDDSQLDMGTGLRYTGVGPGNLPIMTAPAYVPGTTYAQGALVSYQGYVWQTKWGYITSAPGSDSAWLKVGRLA
Summary of the method: (§1)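 Crude SmChiB: supernatant of sonicated E. coli DH5α carrying pMCB7, grown 24 h at 37 °C in LB with ampicillin and 0.5 mM IPTG, then diluted ×40. Enzyme and inhibitors (in MeOH) were mixed in 0.1 M phosphate, pH 7.0, at 37 °C, and 80 μM 4MU(GlcNAc)2 solution was added. Fluorescence (ex 355/em 460 nm) was read every 60 s, with rates corrected for inhibitor quenching. IC50 was taken from sigmoidal dose–response fits.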

[2] = target: T1, Chitinase B; experiment: Inhibition of Serratia marcescens chitinase ChiB; summary of the method: as §1
[3] = tested on: Staphylococcus aureus; experiment: Antibacterial activity against methicillin-sensitive Staphylococcus aureus Smith by antimicrobial disk and dilution susceptibility test; format: functional
[4] = tested on: Acinetobacter calcoaceticus; experiment: Antibacterial activity against Acinetobacter calcoaceticus IFO12552 by antimicrobial disk and dilution susceptibility test; format: functional
[5] = tested on: Escherichia coli; experiment: Antibacterial activity against Escherichia coli NIHJ JC-2 by antimicrobial disk and dilution susceptibility test; format: functional
[6] = tested on: Micrococcus luteus; experiment: Antibacterial activity against Micrococcus luteus ATCC 9341 by antimicrobial disk and dilution susceptibility test; format: functional
[7] = tested on: Serratia marcescens; experiment: Antibacterial activity against Serratia marcescens IFO12648 by antimicrobial disk and dilution susceptibility test; format: functional
[8] = tested on: Citrobacter freundii; experiment: Antibacterial activity against Citrobacter freundii ATCC 8090 by antimicrobial disk and dilution susceptibility test; format: functional
[9] = tested on: Pseudomonas aeruginosa; experiment: Antibacterial activity against Pseudomonas aeruginosa 46001 by antimicrobial disk and dilution susceptibility test; format: functional
[10] = tested on: Enterococcus faecalis; experiment: Antibacterial activity against Enterococcus faecalis ATCC 29212 by antimicrobial disk and dilution susceptibility test; format: functional
[11] = tested on: Klebsiella aerogenes; experiment: Antibacterial activity against Enterobacter aerogenes NCTC 10006 by antimicrobial disk and dilution susceptibility test; format: functional
[12] = tested on: Pseudomonas aeruginosa; experiment: Antibacterial activity against Pseudomonas aeruginosa E-2 by antimicrobial disk and dilution susceptibility test; format: functional
[13] = tested on: Proteus mirabilis; experiment: Antibacterial activity against Proteus mirabilis IFO3849 by antimicrobial disk and dilution susceptibility test; format: functional
[14] = tested on: Staphylococcus epidermidis; experiment: Antibacterial activity against Staphylococcus epidermidis KUB795 by antimicrobial disk and dilution susceptibility test; format: functional
[15] = tested on: Klebsiella pneumoniae; experiment: Antibacterial activity against Klebsiella pneumoniae NCTC 9632 by antimicrobial disk and dilution susceptibility test; format: functional
[16] = tested on: Proteus vulgaris; experiment: Antibacterial activity against Proteus vulgaris OX-19 by antimicrobial disk and dilution susceptibility test; format: functional
[17] = tested on: Staphylococcus aureus; experiment: Antibacterial activity against methicillin-sensitive Staphylococcus aureus FDA209P by antimicrobial disk and dilution susceptibility test; format: functional
[18] = tested on: Morganella morganii; experiment: Antibacterial activity against Morganella morganii IID Kono by antimicrobial disk and dilution susceptibility test; format: functional
[19] = tested on: Enterobacter cloacae; experiment: Antibacterial activity against Enterobacter cloacae IFO13535 by antimicrobial disk and dilution susceptibility test; format: functional

Structure (SMILES): CNC(=O)NC(=N)NCCN=[N+]=[N-]
IC50 [1]: 7 µM

Structure (SMILES): CC(=O)NC(=N)NCCC[C@@H]1NC(=O)[C@H](CCCC(=O)O)NC(=O)[C@H](Cc2c[nH]cn2)N2C(=O)[C@H](C[C@H]2O)NC(=O)[C@H]2CCCN2C1=O [ARGADIN]
IC50 [2]: 0.033 µM

Structure (SMILES): CC[C@H]1OC(=O)[C@H](C)[C@@H](O[C@H]2C[C@@](C)(OC)[C@@H](O)[C@H](C)O2)[C@H](C)[C@@H](O[C@@H]2O[C@H](C)C[C@H](N(C)C)[C@H]2O)[C@](C)(O)C[C@@H](C)C(=O)[C@H](C)[C@@H](O)[C@]1(C)O [ERYTHROMYCIN]
IC50 [1]: > 300 µM

Structure (SMILES): CNC(=O)NC(=N)n1cccn1
IC50 [1]: > 300 µM

Structure (SMILES): CC[C@H]1OC(=O)[C@H](C)[C@@H](O)[C@H](C)[C@@H](O)[C@](C)(O)C[C@@H](C)/C(=N\OCc2cn(CCNC(=N)NC(=O)NC)nn2)[C@H](C)[C@@H](O)[C@]1(C)O
IC50 [1]: 24.1 µM

Structure (SMILES): C#CCO[C@@H]1[C@@H](C)[C@H](O)[C@@H](C)C(=O)O[C@H](CC)[C@@](C)(O)[C@@H]2OC(C)(C)O[C@H]([C@@H]2C)[C@H](C)C[C@@]1(C)O
IC50 [1]: > 300 µM

Structure (SMILES): CC(=O)N[C@H]1[C@H](O[C@H]2[C@@H](O)[C@@H](NC(C)=O)[C@H](O[C@H]3[C@H](O)[C@H]4N=C(N(C)C)O[C@H]4[C@@H]3CO)O[C@@H]2CO)O[C@H](CO)[C@@H](O)[C@H]1O [ALLOSAMIDIN]
IC50 [1]: 0.09 µM

Structure (SMILES): CC[C@H]1OC(=O)[C@H](C)[C@@H](O)[C@H](C)[C@@H](O)[C@](C)(O)C[C@@H](C)[C@@H]2OC(C)(C)O[C@H]([C@H]2C)[C@]1(C)O
IC50 [1]: > 300 µM

Results, then the molecule that gave them:

IC50 [1]: 3.3 µM
Structure (SMILES): CC[C@H]1OC(=O)[C@H](C)[C@@H](OCc2cn(CCNC(=N)NC(=O)NC)nn2)[C@H](C)[C@@H](O)[C@](C)(O)C[C@@H](C)[C@@H]2OC(C)(C)O[C@H]([C@H]2C)[C@]1(C)O

IC50 [1]: 11.9 µM
Structure (SMILES): CC[C@H]1OC(=O)[C@H](C)[C@@H](O)[C@H](C)[C@@H](OCc2cn(CCNC(=N)NC(=O)NC)nn2)[C@](C)(O)C[C@@H](C)[C@@H]2OC(C)(C)O[C@H]([C@H]2C)[C@]1(C)O

MIC [3]: > 64 µg/mL
MIC [4]: > 64 µg/mL
MIC [5]: > 64 µg/mL
MIC [6]: > 64 µg/mL
MIC [7]: > 64 µg/mL
MIC [8]: > 64 µg/mL
MIC [9]: > 64 µg/mL
MIC [10]: > 64 µg/mL
IC50 [1]: 0.036 µM
MIC [11]: > 64 µg/mL
MIC [12]: > 64 µg/mL
MIC [13]: > 64 µg/mL
MIC [14]: > 64 µg/mL
MIC [15]: > 64 µg/mL
MIC [16]: > 64 µg/mL
MIC [17]: > 64 µg/mL
MIC [18]: > 64 µg/mL
MIC [19]: > 64 µg/mL
Structure (SMILES): C#CCO[C@@H]1[C@@H](C)[C@H](OC(=O)NCCCNC(=N)NC(=O)NC)[C@@H](C)C(=O)O[C@H](CC)[C@@](C)(O)[C@@H]2OC(C)(C)O[C@H]([C@@H]2C)[C@H](C)C[C@@]1(C)O

IC50 [1]: 0.217 µM
Structure (SMILES): C#CCO[C@@H]1[C@@H](C)[C@H](OC(=O)NCCCCNC(=N)NC(=O)NC)[C@@H](C)C(=O)O[C@H](CC)[C@@](C)(O)[C@@H]2OC(C)(C)O[C@H]([C@@H]2C)[C@H](C)C[C@@]1(C)O
